In ChEMBL document CHEMBL1139865 (J Med Chem, 2007):
Each block holds one compound with its values, some of them ahead of it. Calls of active or inactive are those of the source. The rule behind the calls is not given here.

Tests used:
[1] = Half life in dog at 1 mg/kg, iv; format: ADME, organism-based, Canis lupus familiaris; design: dose 1 mg/kg, route intravenous; details: in vivo
Procedure, shortened: (§1)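 Dog PK study using the HCl salt, dosed at 1 mg/kg iv or 3 mg/kg orally. Plasma drug levels were followed, and plasma DPP-4 activity was tracked alongside them.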

[2] = Half life in dog at 3 mg/kg, po; format: ADME, organism-based, Canis lupus familiaris; design: dose 3 mg/kg, route oral; details: in vivo; procedure, shortened: as §1
[3] = AUC in dog at 3 mg/kg, po; format: ADME, organism-based, Canis lupus familiaris; design: dose 3 mg/kg, route oral; details: plasma; procedure, shortened: as §1
[4] = Clearance in dog at 1 mg/kg, iv and 3 mg/kg, po; format: ADME, organism-based, Canis lupus familiaris; details: in vivo; procedure, shortened: as §1
[5] = Volume of distribution at steady state in dog at 1 mg/kg, iv and 3 mg/kg, po; format: ADME, organism-based, Canis lupus familiaris; details: in vivo, read-out: Vdss; procedure, shortened: as §1
[6] = Bioavailability in dog at 1 mg/kg, iv and 3 mg/kg, po; format: ADME, organism-based, Canis lupus familiaris; details: in vivo; procedure, shortened: as §1
[7] = in vitro; details: human
[8] = in vitro; details: rat
[9] = species on record: Rattus norvegicus; test: Improvement in glucose tolerance in Wistar fatty rat; format: functional, organism-based
Procedure, shortened: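 Glucose tolerance test in female Wistar fatty rats given the benzoate salt, with doses normalized to free base. Read-outs after an oral glucose load were plasma glucose, the baseline (0 min)-adjusted glucose AUC0–60min, and plasma immunoreactive insulin, including the level at 10 min. Data are mean and SD (n = 6), compared with control by one-tailed Williams'/Shirley-Williams' tests.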

[10] = species on record: Rattus norvegicus; test: Increase in plasma insulin level in Wistar fatty rat; format: functional, organism-based
Procedure, shortened: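 Female Wistar fatty rats given a benzoate salt, with doses expressed as free base, then an oral glucose load. Plasma immunoreactive insulin read 10 min after the glucose load. Mean and SD, n = 6. Compared with control by one-tailed Williams' or Shirley-Williams' test, p ≤ 0.025.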

[11] = species on record: Mus musculus; test: Reduction in glucose excursion in mouse after oral glucose tolerance test; format: functional, organism-based
[12] = Half life in rat at 1 mg/kg, iv; format: ADME, organism-based; design: dose 1 mg/kg, route intravenous; details: in vivo
Procedure, shortened: (§2)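 Rat PK study using the TFA salt. A single iv dose (1 mg/kg) and a separate oral dose (10 mg/kg) were given. Half-life was derived for each route, and CL and Vdss for the iv route. F (%) was calculated from the oral and iv exposure.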

[13] = Half life in rat at 10 mg/kg, po; format: ADME, organism-based; design: dose 10 mg/kg, route oral; details: in vivo; procedure, shortened: as §2
[14] = AUC in rat at 10 mg/kg, po; format: ADME, organism-based; design: dose 10 mg/kg, route oral; details: plasma
Procedure, shortened: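 Rat pharmacokinetics with the test article given as the TFA salt: 1 mg/kg iv and 10 mg/kg oral. Oral AUC comes from plasma concentrations after oral dosing. Half-lives, clearance, Vdss and oral bioavailability are derived from the same iv/oral pair.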

[15] = Clearance in rat at 1 mg/kg, iv and 10 mg/kg, po; format: ADME, organism-based; details: in vivo; procedure, shortened: as §2
[16] = Volume of distribution at steady state in rat at 1 mg/kg, iv and 10 mg/kg, po; format: ADME, organism-based; details: in vivo, read-out: Vdss; procedure, shortened: as §2
[17] = Half life in monkey at 1.1 mg/kg, iv; format: ADME, organism-based, Macaca mulatta; design: dose 1.1 mg/kg, route intravenous; details: rhesus monkey, in vivo
Procedure, shortened: (§3)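 Monkey PK study using the benzoate salt, dosed at 1.1 mg/kg iv or 10 mg/kg orally. Plasma drug concentrations and plasma DPP-4 inhibition were measured. Parameters derived were iv and oral half-lives, oral AUC, CL, Vdss and F (%).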

[18] = Half life in monkey at 10 mg/kg, po; format: ADME, organism-based, Macaca mulatta; design: dose 10 mg/kg, route oral; details: rhesus monkey, in vivo; procedure, shortened: as §3
[19] = AUC in monkey at 10 mg/kg, po; format: ADME, organism-based, Macaca mulatta; design: dose 10 mg/kg, route oral; details: rhesus monkey, plasma; procedure, shortened: as §3
[20] = Clearance in monkey at 1.1 mg/kg, iv and 10 mg/kg, po; format: ADME, organism-based, Macaca mulatta; details: rhesus monkey, in vivo; procedure, shortened: as §3
[21] = Volume of distribution at steady state in monkey at 1.1 mg/kg, iv and 10 mg/kg, po; format: ADME, organism-based, Macaca mulatta; details: rhesus monkey, in vivo, read-out: Vdss; procedure, shortened: as §3
[22] = Bioavailability in monkey at 1.1 mg/kg, iv and 10 mg/kg, po; format: ADME, organism-based, Macaca mulatta; details: rhesus monkey, in vivo; procedure, shortened: as §3

Structure (SMILES): COc1cc2nc(N3CCC[C@@H](N)C3)n(Cc3ccccc3C#N)c(=O)c2cc1OC
half-life at 1 µM ([7]; liver microsomes): 2.43 h
half-life at 1 µM ([8]; liver microsomes): 1.78 h

Structure (SMILES): N#Cc1ccccc1Cn1c(N2CCC[C@@H](N)C2)nc2ccc(Br)cc2c1=O
half-life at 1 µM ([7]; liver microsomes): 1.88 h
half-life at 1 µM ([8]; liver microsomes): 0.567 h

Structure (SMILES): N#Cc1ccccc1Cn1c(N2CCC[C@@H](N)C2)nc2ccc(Cl)cc2c1=O
half-life at 1 µM ([7]; liver microsomes): > 3.33 h
half-life at 1 µM ([8]; liver microsomes): 0.667 h

Structure (SMILES): N#Cc1ccccc1Cn1c(N2CCC[C@@H](N)C2)nc2cc(N3CCOCC3)c(F)cc2c1=O
half-life at 1 µM ([7]; liver microsomes): 0.55 h
half-life at 1 µM ([8]; liver microsomes): 0.102 h

Structure (SMILES): Cn1c(=O)cc(N2CCC[C@@H](N)C2)n(Cc2ccccc2C#N)c1=O
Activity [9]: Dose-dependent effect
Activity [10]: Active

Structure (SMILES): N#Cc1ccccc1Cn1c(N2CCC[C@@H](N)C2)nc2ccc(F)cc2c1=O [listing 1 of 2 here]
Activity [11]: Active

Structure (SMILES): N#Cc1ccccc1Cn1c(N2CCCC(N)C2)nc2c(Cl)cccc2c1=O (configuration not stated)
half-life at 1 µM ([7]; liver microsomes): 1.33 h
half-life at 1 µM ([8]; liver microsomes): 0.0617 h

Structure (SMILES): N#Cc1ccccc1Cn1c(N2CCC[C@@H](N)C2)nc2ccccc2c1=O
half-life at 1 µM ([7]; microsomes): > 3.33 h
half-life at 1 µM ([8]; microsomes): 0.0417 h

Structure (SMILES): N#Cc1ccccc1Cn1c(N2CCC[C@@H](N)C2)nc2ccc(F)cc2c1=O.O=C(O)C(F)(F)F
half-life [12]: 2.6 h
half-life [13]: 2.43 h
AUC [14]: 7560 ng·h/mL
clearance [15]: 20.6 mL/min/kg
Vd [16]: 2.87 L/kg

Structure (SMILES): COc1cc2c(=O)n(Cc3ccccc3C#N)c(N3CCC[C@@H](N)C3)nc2cc1F
half-life at 1 µM ([7]; liver microsomes): 2.27 h
half-life at 1 µM ([8]; liver microsomes): 0.583 h

Next, values leading:

half-life [1]: 2.93 h
half-life [2]: 3.04 h
AUC [3]: 1610 ng·h/mL
clearance [4]: 23 mL/min/kg
Vd [5]: 3.51 L/kg
bioavailability [6]: 68%
Structure (SMILES): Cl.Cn1c(=O)cc(N2CCC[C@@H](N)C2)n(Cc2ccccc2C#N)c1=O

half-life at 1 µM ([7]; microsomes): 1.07 h
half-life at 1 µM ([8]; microsomes): 0.283 h
Structure (SMILES): N#Cc1ccccc1Cn1c(N2CCC[C@@H](N)C2)nc2c(Cl)cc(Cl)cc2c1=O

half-life at 1 µM ([7]; liver microsomes): 1.37 h
half-life at 1 µM ([8]; liver microsomes): 0.167 h
Structure (SMILES): COc1ccc2nc(N3CCC[C@@H](N)C3)n(Cc3ccccc3C#N)c(=O)c2c1

half-life at 1 µM ([7]; microsomes): 2.08 h
half-life at 1 µM ([8]; microsomes): 0.03 h
Structure (SMILES): N#Cc1ccccc1Cn1c(N2CCC[C@@H](N)C2)nc2cccc(F)c2c1=O

half-life [17]: 5.74 h
half-life [18]: 5.66 h
AUC [19]: 16600 ng·h/mL
clearance [20]: 8.81 mL/min/kg
Vd [21]: 2.6 L/kg
bioavailability [22]: 87%
Structure (SMILES): Cn1c(=O)cc(N2CCC[C@@H](N)C2)n(Cc2ccccc2C#N)c1=O.O=C(O)c1ccccc1 [ALOGLIPTIN BENZOATE]

half-life at 1 µM ([7]; liver microsomes): > 3.33 h
half-life at 1 µM ([8]; liver microsomes): 0.517 h
Structure (SMILES): N#Cc1ccccc1Cn1c(N2CCC[C@@H](N)C2)nc2ccc(F)cc2c1=O [listing 2 of 2 here]
